Activity calls are given as the source filed them. No cut-off for these calls is given here.
Tests used:
[1] = tested on: Mus musculus; experiment: Sedative effect in ip dosed C57BL/6N mouse assessed as reduction in locomotor activity by open field test; type: organism-based; conditions: in vivo
How it was run: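 Male C57BL/6N mice, 3–6 months old, dosed ip 30 min before testing. Vehicle was 0.9% NaCl with 10% DMSO and 3% Tween 80; doses in mg/kg. Ambulation recorded over 10 min in a 50 × 50 cm box fitted with infrared rearing detection.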

[2] = molecular target: Transient receptor potential cation channel subfamily V member 1 (Homo sapiens) (UniProt Q8NER1); experiment: Activation of TRPV1 (unknown origin) expressed in Xenopus oocytes up to 100 uM; type: cell-based
Chain of Transient receptor potential cation channel subfamily V member 1 (Homo sapiens) (Q8NER1 whole entry): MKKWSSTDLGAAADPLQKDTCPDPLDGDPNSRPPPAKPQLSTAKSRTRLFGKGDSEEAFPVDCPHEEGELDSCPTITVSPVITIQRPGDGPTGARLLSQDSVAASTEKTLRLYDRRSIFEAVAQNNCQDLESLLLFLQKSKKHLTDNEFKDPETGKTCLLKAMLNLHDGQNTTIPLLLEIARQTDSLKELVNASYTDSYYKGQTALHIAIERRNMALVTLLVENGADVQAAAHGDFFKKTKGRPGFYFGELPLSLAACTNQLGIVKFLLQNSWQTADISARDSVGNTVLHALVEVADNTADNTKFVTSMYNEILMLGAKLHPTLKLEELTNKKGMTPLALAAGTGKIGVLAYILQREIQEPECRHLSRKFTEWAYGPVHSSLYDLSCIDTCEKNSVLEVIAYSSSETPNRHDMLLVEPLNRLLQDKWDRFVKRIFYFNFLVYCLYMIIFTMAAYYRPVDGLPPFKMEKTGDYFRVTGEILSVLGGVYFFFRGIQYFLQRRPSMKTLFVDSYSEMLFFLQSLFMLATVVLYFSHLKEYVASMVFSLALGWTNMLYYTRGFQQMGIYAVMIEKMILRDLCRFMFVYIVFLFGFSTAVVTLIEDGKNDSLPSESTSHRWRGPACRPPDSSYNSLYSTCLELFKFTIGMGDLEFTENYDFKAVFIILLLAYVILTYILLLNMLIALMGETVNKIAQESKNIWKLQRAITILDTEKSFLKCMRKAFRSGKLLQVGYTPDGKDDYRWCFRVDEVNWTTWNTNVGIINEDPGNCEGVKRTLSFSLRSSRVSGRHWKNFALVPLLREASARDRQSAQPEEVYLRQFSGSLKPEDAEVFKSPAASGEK

[3] = molecular target: T1, GABA-A receptor; alpha-1/beta-2/gamma-2 (Homo sapiens, UniProt P14867+P18507+P47870); experiment: Modulation of GABAA alpha1beta2gamma2S receptor (unknown origin) expressed in Xenopus laevis oocytes assessed as potentiation of GABA-induced chloride ion current at holding potential -70 mV by two-microelectrode voltage clamp assay; type: cell-based
T1 sequence (P14867 whole entry): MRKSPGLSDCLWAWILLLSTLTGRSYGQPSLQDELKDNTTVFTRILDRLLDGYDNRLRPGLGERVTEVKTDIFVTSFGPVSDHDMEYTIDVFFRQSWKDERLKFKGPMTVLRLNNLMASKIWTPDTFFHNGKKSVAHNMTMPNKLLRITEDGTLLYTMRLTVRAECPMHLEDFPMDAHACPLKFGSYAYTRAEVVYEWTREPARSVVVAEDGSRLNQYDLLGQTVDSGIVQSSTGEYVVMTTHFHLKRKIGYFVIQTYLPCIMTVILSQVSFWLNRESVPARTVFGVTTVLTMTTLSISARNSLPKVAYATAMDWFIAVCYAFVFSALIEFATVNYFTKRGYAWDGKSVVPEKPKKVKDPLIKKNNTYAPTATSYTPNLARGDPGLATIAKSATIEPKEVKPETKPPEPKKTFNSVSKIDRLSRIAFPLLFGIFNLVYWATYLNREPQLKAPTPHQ
T1 sequence (P47870 whole entry): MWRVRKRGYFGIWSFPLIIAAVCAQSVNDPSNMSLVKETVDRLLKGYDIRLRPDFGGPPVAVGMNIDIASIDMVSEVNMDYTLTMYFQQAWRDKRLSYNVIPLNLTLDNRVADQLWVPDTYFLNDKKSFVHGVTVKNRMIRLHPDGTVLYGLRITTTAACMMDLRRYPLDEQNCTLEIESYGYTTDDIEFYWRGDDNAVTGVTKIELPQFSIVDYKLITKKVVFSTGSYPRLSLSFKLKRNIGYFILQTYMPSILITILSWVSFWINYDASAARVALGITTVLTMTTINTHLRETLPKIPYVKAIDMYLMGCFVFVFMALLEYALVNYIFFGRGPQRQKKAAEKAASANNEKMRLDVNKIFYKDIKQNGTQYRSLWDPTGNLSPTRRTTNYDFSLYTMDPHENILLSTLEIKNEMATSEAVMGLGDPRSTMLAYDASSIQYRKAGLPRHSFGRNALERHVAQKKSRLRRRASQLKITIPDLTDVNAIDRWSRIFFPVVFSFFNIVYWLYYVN
T1 sequence (P18507 whole entry): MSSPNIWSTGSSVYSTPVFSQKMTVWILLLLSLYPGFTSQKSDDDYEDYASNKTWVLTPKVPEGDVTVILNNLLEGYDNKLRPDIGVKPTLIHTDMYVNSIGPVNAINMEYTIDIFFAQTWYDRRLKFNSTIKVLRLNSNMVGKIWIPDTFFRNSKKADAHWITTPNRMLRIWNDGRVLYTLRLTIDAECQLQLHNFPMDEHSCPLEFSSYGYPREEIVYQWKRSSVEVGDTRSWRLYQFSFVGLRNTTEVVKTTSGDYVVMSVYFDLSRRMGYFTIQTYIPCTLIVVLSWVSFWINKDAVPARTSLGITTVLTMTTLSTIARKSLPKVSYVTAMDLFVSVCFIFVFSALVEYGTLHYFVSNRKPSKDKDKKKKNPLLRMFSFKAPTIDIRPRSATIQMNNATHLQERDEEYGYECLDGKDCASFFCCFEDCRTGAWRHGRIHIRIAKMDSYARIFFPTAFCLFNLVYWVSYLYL
How it was run: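 Stage V–VI oocytes injected with α1, β2 and γ2S cRNAs mixed 1:1:10 and kept at 18 °C in modified ND96 (pH 7.4). Two-microelectrode voltage clamp at room temperature, holding potential −70 mV, electrodes with 2 M KCl. Compounds co-applied by fast perfusion with GABA at EC3–7. Washout lasted 1.5 min below 10 μM and 30 min at ≥10 μM. Oocytes with currents >3 μA discarded.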

[4] = tested on: Mus musculus; experiment: Anxiolysis activity in ip dosed C57BL/6N mouse assessed as time spent on open arms by elevated plus maze test; type: functional, organism-based
How it was run: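 Male C57BL/6N mice, 3–6 months old, given ip injections 30 min before testing. Vehicle was 0.9% NaCl with 10% DMSO and 3% Tween 80; doses in mg/kg, with saline controls. 5 min on an elevated plus maze (arms 50 × 5 cm, 1 m high, 180 Lux), starting in the centre facing an open arm. Time on open arms scored automatically by video.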

Row | Activity [2] | Compound | Activity [1] | EC50 [3] | Activity [4]
1 | inactive | CCCCN(CCCC)C(=O)/C=C/C=C/c1ccc2c(c1)OCO2 | Toxic |  | 
2 |  | O=C(/C=C/C=C/c1ccc2c(c1)OCO2)N1CCCCC1 [PIPERINE] |  | 52.4 µM | 
3 | inactive | CCCN(CCC)C(=O)/C=C/C=C/c1ccc2c(c1)OCO2 | Toxic |  | Dose-dependent effect
